What was measured:
Thymidine kinase [1] = biological target: T1, Thymidine kinase (Human herpesvirus 1 (strain SC16) (HHV-1) (Human herpes simplex virus1), UniProt P06479); test: Inhibitory concentration against herpes simplex virus type 1 thymidine kinase
T1 sequence (P06479 whole entry): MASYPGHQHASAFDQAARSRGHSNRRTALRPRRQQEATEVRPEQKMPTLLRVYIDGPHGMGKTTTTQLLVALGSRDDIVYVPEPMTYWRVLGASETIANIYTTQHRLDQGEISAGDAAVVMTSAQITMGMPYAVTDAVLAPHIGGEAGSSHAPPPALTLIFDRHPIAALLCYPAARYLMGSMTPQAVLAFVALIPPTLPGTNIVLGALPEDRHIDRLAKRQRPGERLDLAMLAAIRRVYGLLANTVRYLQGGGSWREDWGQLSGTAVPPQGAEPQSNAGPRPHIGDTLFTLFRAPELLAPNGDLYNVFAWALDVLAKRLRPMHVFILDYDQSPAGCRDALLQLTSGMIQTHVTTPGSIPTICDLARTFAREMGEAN

Thymidine kinase [2] = biological target: T2, Thymidine kinase (Human herpesvirus 2, UniProt Q6L709); test: Inhibitory concentration against herpes simplex virus type 2 thymidine kinase; set-up: species or system Human alphaherpesvirus 2
T2 sequence (Q6L709 whole entry): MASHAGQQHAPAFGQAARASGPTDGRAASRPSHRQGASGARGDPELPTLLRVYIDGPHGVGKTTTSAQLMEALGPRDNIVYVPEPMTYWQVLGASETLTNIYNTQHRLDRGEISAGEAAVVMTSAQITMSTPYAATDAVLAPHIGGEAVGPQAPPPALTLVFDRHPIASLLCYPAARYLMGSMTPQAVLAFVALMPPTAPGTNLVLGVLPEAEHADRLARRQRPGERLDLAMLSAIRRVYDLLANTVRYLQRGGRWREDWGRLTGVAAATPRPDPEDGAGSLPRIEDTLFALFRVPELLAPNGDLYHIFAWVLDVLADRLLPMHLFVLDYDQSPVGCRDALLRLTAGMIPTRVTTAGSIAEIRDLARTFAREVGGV
Outline: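 Recombinant His-tagged HSV-2 TK expressed in E. coli, Ni-NTA purified. Products captured on DEAE paper and counted by scintillation. Inhibitor diluted from DMSO stocks, at least five concentrations in duplicate; IC50 is the concentration halving activity.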

Mus musculus [3] = test: Effect on ocular HSV-2 reactivation in mice following intraperitoneal dosage at 200 mg/kg; expressed as HSV-2 positive cultures/15 mice; assay type: functional, Eye
Outline: (§1)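 Female BALB/c mice, 6 weeks old, ocularly infected with HSV-2 strain G (Vero-grown) to establish trigeminal latency. Groups of 15 received a single ip dose as a corn oil suspension, with a corn oil-only group. Thirty minutes later they were immersed in 43 °C water for 10 min as hyperthermic stress. Eyes were swabbed after 24 h for infectious virus, and virus-positive cultures were counted per group.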

Mus musculus [4] = test: Effect on HSV-2 encephalitis in mice following intraperitoneal dosage at 100 mg/kg; expressed as mean day of death; assay type: functional
Outline: (§2)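 Female BALB/c mice, 6 weeks old, groups of 10, anesthetized with ketamine/xylazine. Corneas lightly scratched, then 10⁶ PFU per eye applied in culture medium (HSV-1 McKrae or HSV-2 G, Vero-grown). Compound given ip as corn-oil suspension, 0.1 mL, twice daily for 5 days; vehicle controls. Mice alive at 30 days counted survivors; day of death recorded for the rest.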

Mus musculus [5] = test: Effect on HSV-2 encephalitis in mice following intraperitoneal dosage at 100 mg/kg; expressed as number of survivors/10; assay type: functional; outline: as §2
Mus musculus [6] = test: Effect on HSV-1 encephalitis in mice following intraperitoneal dosage at 100 mg/kg; expressed as mean day of death; assay type: functional; outline: as §2
Mus musculus [7] = test: Effect on HSV-1 encephalitis in mice following intraperitoneal dosage at 100 mg/kg; expressed as number of survivors/10; assay type: functional; outline: as §2
Mus musculus [8] = test: Effect on HSV-1 encephalitis in mice following intraperitoneal dosage at 400 mg/kg; expressed as number of survivors/10; assay type: functional; outline: as §2
Mus musculus [9] = test: Effect on HSV-1 encephalitis in mice following intraperitoneal dosage at 400 mg/kg; expressed as mean day of death; assay type: functional; outline: as §2
Mus musculus [10] = test: Effect on HSV-2 encephalitis in mice following intraperitoneal dosage at 400 mg/kg; expressed as number of survivors/10; assay type: functional; outline: as §2
Mus musculus [11] = test: Effect on HSV-2 encephalitis in mice following intraperitoneal dosage at 200 mg/kg; expressed as number of survivors/10; assay type: functional; outline: as §2
Mus musculus [12] = test: Effect on HSV-2 encephalitis in mice following intraperitoneal dosage at 200 mg/kg; expressed as mean day of death; assay type: functional; outline: as §2
Mus musculus [13] = test: Effect on HSV-1 encephalitis in mice following intraperitoneal dosage at 200 mg/kg; expressed as number of survivors/10; assay type: functional; outline: as §2
Mus musculus [14] = test: Effect on HSV-1 encephalitis in mice following intraperitoneal dosage at 200 mg/kg; expressed as mean day of death; assay type: functional; outline: as §2
Mus musculus [15] = test: Effect ocular HSV-2 reactivation in mice following intraperitoneal dosage at 200 mg/kg; expressed as HSV-2 positive cultures/15 mice; assay type: functional, Eye; outline: as §1
Thymidine kinase [16] = biological target: T2, Thymidine kinase; test: Binding affinity for herpes simplex virus type 2 thymidine kinase; set-up: species or system Human alphaherpesvirus 2
Outline: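 His-tagged recombinant HSV-2 TK, expressed in E. coli DH5α and purified on Ni-NTA. Incubated 15 min at 37 °C in 30 mM HEPES-K+ pH 7.5, 6 mM MgCl2, 6 mM ATP, 0.5 mM DTT, with several [3H-methyl]TdR concentrations and inhibitor diluted from DMSO stocks. Phosphorylated product retained on DEAE paper disks and counted by scintillation. Ki taken from double-reciprocal (Lineweaver-Burk) plots.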

Thymidine kinase [17] = biological target: T1, Thymidine kinase; test: Binding affinity for herpes simplex virus type 1 thymidine kinase
Mus musculus [18] = test: Effect on HSV-2 encephalitis in mice following intraperitoneal dosage at 400 mg/kg; expressed as mean day of death; assay type: functional; outline: as §2

Row | Structure (SMILES) | IC50 (Thymidine kinase [1]) [nM] | IC50 (Thymidine kinase [2]) [nM] | other results
1 | COCCCCn1cnc2c(=O)[nH]c(Nc3ccccc3)nc21 | 12000 | 14000 | –
2 | OCCCn1cnc2c(O)nc(Nc3ccccc3)nc21 | 2000 | 1500 | Activity (Mus musculus [3]): 9; Activity (Mus musculus [4]): 10.7; Activity (Mus musculus [5]): 0; Activity (Mus musculus [6]): 9.7; Activity (Mus musculus [7]): 1
3 | CN(c1ccccc1)c1nc2c(ncn2CCCCO)c(=O)[nH]1 | 16000 | 37000 | –
4 | O=C(O)CCCn1cnc2c(O)nc(Nc3ccccc3)nc21 | 1000 | 700 | Activity (Mus musculus [3]): 11
5 | Nc1nc2c(ncn2CCCCO)c(=O)[nH]1 | 60000 | 160000 | –
6 | O=c1[nH]c(Nc2ccccc2)nc2c1ncn2CCO | 4400 | – | –
7 | OCCCCCn1cnc2c(O)nc(Nc3ccccc3)nc21 | 15000 | 54000 | Activity (Mus musculus [3]): 8; Activity (Mus musculus [4]): 11.2; Activity (Mus musculus [5]): 1; Activity (Mus musculus [6]): 10.7; Activity (Mus musculus [7]): 0
8 | O=c1[nH]c(Oc2ccccc2)nc2c1ncn2CCCCO | 750 | 9000 | –
9 | O=c1[nH]c(Nc2ccccc2)nc2c1ncn2CCCCO | – | – | Activity (Mus musculus [8]): 9; Activity (Mus musculus [3]): 4; Activity (Mus musculus [4]): 15.7; Activity (Mus musculus [9]): 11; Activity (Mus musculus [10]): 10; Activity (Mus musculus [5]): 4; Activity (Mus musculus [6]): 9.5; Activity (Mus musculus [11]): 9; Activity (Mus musculus [7]): 3; Activity (Mus musculus [12]): 18; Activity (Mus musculus [13]): 6; Activity (Mus musculus [14]): 11.8
10 | OCCCCn1cnc2c(O)nc(Sc3ccccc3)nc21 | 500 | 2000 | Activity (Mus musculus [15]): 10
11 | CCN(C)CCCCn1cnc2c(O)nc(Nc3ccccc3)nc21 | 4700 | 380 | –
12 | OCCC1CCCCN1CCCCn1cnc2c(O)nc(Nc3ccccc3)nc21 (stereo not given) | 770 | 65 | –
13 | CN(C)CCCCn1cnc2c(O)nc(Nc3ccccc3)nc21 | 3600 | 620 | –
14 | OCCN(CCO)CCCCn1cnc2c(O)nc(Nc3ccccc3)nc21 | 5200 | 340 | –
15 | Oc1nc(Nc2ccccc2)nc2c1ncn2CCCCN1CCC(O)CC1 | 8200 | 710 | –
16 | Oc1nc(Nc2ccccc2)nc2c1ncn2CCCCN1CCCC(O)C1 (stereo not given) | 5700 | 310 | –

Row | Structure (SMILES) | IC50 (Thymidine kinase [1]) [nM] | IC50 (Thymidine kinase [2]) [nM] | other results
17 | Oc1nc(Nc2ccccc2)nc2c1ncn2CCCCN1CCC(O)(c2ccc(Cl)c(C(F)(F)F)c2)CC1 | 2000 | 200 | –
18 | Cl.Cl.Oc1nc(Nc2ccccc2)nc2c1ncn2CCCCN1CCCCC1 | 1600 | 220 | Activity (Mus musculus [3]): 11; Activity (Mus musculus [4]): 15.2; Activity (Mus musculus [5]): 0
19 | Oc1nc(Nc2ccccc2)nc2c1ncn2CCCCN1CCCCC1c1ccccc1 (stereo not given) | 550 | 90 | –
20 | COC1CCCN(CCCCn2cnc3c(O)nc(Nc4ccccc4)nc32)C1 (stereo not given) | 2500 | 150 | –
21 | CCN(CC)CCCCn1cnc2c(O)nc(Nc3ccccc3)nc21 | 4500 | 230 | –
22 | Oc1nc(Nc2ccccc2)nc2c1ncn2CCCCN1CCC(N2CCCCC2)CC1 | 16500 | 1000 | –
23 | C=CCN(CC=C)CCCCn1cnc2c(O)nc(Nc3ccccc3)nc21 | 2100 | 420 | –
24 | Oc1nc(Nc2ccccc2)nc2c1ncn2CCCCN1CCCC1CN1CCCCC1 (stereo not given) | 1000 | 130 | –
25 | Cl.Cl.Oc1nc(Nc2ccccc2)nc2c1ncn2CCCCN1CCCC2CCCCC21 (stereo not given) | 150 | 13 | Activity (Mus musculus [3]): 10; Ki (Thymidine kinase [16]): 5 nM; Ki (Thymidine kinase [17]): 30 nM; Activity (Mus musculus [11]): 0; Activity (Mus musculus [12]): 15.4
26 | Oc1nc(Nc2ccccc2)nc2c1ncn2CCCCN1CCCc2ccccc21 | 350 | 47 | –
27 | CC1CN(CCCCn2cnc3c(O)nc(Nc4ccccc4)nc32)CC(C)N1 (stereo not given) | 7100 | 800 | –
28 | N#CC1(c2ccccc2)CCN(CCCCn2cnc3c(O)nc(Nc4ccccc4)nc32)CC1 | 410 | 220 | –
29 | COC1CCN(CCCCn2cnc3c(O)nc(Nc4ccccc4)nc32)CC1 | 2300 | 140 | –
30 | Nc1nc2c(ncn2COCCO)c(=O)[nH]1 [ACYCLOVIR] | – | – | Activity (Mus musculus [3]): 10; Activity (Mus musculus [4]): 17.2; Activity (Mus musculus [5]): 6; Activity (Mus musculus [6]): 13; Activity (Mus musculus [7]): 7
31 | O=C(O)P(=O)(O)O [FOSCARNET] | – | – | Activity (Mus musculus [8]): 7; Activity (Mus musculus [3]): 7; Activity (Mus musculus [4]): 15.2; Activity (Mus musculus [9]): 12.3; Activity (Mus musculus [10]): 6; Activity (Mus musculus [5]): 0; Activity (Mus musculus [6]): 9.2; Activity (Mus musculus [11]): 4; Activity (Mus musculus [18]): 18.5; Activity (Mus musculus [7]): 1; Activity (Mus musculus [12]): 17.8; Activity (Mus musculus [13]): 5; Activity (Mus musculus [14]): 10.4

— ChEMBL document CHEMBL1139534, “Inhibition of herpes simplex virus thymidine kinases by 2-phenylamino-6-oxopurines and related compounds: structure-activity relationships and antiherpetic activity in vivo” (J Med Chem, 2005)
